Activity calls are given as the source filed them. The rule behind the calls is not given here.
Key:
Human betaherpesvirus 5 [1] = assay: Antiviral activity against human cytomegalovirus AD169 infected in HEL cells assessed as reduction in viral plaque formation; assay type: functional, organism-based; details: Human betaherpesvirus 5, AD169, HEL
Method in brief: (§1)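 Confluent HEL fibroblasts were infected with 100 PFU of HCMV in the presence of varying compound concentrations. Plaques were counted once plaque formation was complete in untreated infected controls.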

Human betaherpesvirus 5 [2] = assay: Antiviral activity against human cytomegalovirus Davis infected in HEL cells assessed as reduction in viral plaque formation; assay type: functional, organism-based; details: Human betaherpesvirus 5, Davis; method in brief: as §1
[3] = Cytotoxicity against human cytomegalovirus infected HEL cells assessed as alteration of cell morphology incubated for 3 days by microscopy; assay type: cell-based; details: HEL cells infected with human cytomegalovirus
Method in brief: (§2)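 Cytotoxicity was given as the minimum cytotoxic concentration (MCC): the compound concentration causing a microscopically detectable change in HEL cell morphology.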

HEL [4] = assay: Cytotoxicity against human cytomegalovirus infected HEL cells assessed as cell growth inhibition incubated for 3 days by coulter counter method; assay type: cell-based; details: 72 h
Method in brief: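 HEL cells were seeded at 5 × 10^3 cells/well and left to adhere and proliferate for 24 h, then compound-containing medium was added. After 3 days at 37 °C, cells were counted with a Coulter counter.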

[5] = Cytotoxicity against Varicella zoster virus infected HEL cells assessed as alteration of cell morphology incubated for 3 days by microscopy; assay type: cell-based; details: human, HEL cells infected with Varicella zoster virus; method in brief: as §2
Human alphaherpesvirus 1 = assay: Antiviral activity against HSV1 KOS; assay type: functional, organism-based
Method in brief: (§3)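 Confluent cell monolayers in 96-well plates were inoculated with 100 CCID50 of virus together with varying compound concentrations. Cytopathicity was scored once it reached completion in untreated infected controls.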

Human alphaherpesvirus 2 = assay: Antiviral activity against HSV2 Lyons; assay type: functional, organism-based; method in brief: as §3
[6] = system: Human herpesvirus 2 strain G; assay: Antiviral activity against HSV2 G Lyons; assay type: functional, organism-based
Vaccinia virus = assay: Antiviral activity against Vaccinia virus Lederle; assay type: functional, organism-based; details: Orthopoxvirus vaccinia
Method in brief: (§4)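 Confluent cell monolayers (HEL, Vero, HeLa or MDCK) in 96-well plates were infected with 100 CCID50 of virus in the presence of varying compound concentrations. Cytopathicity was scored once it reached completion in untreated infected controls.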

[7] = system: Vesicular stomatitis virus; assay: Antiviral activity against Vesicular stomatitis virus; assay type: functional, organism-based; method in brief: as §4
Coxsackievirus B4 = assay: Antiviral activity against Human coxsackievirus B4; assay type: functional, organism-based
Influenza A virus H3N2 = assay: Antiviral activity against Influenza A virus H3N2; assay type: functional, organism-based; method in brief: as §4
Influenza A virus = assay: Antiviral activity against Influenza A virus H1N1; assay type: functional, organism-based; method in brief: as §4
Influenza B virus = assay: Antiviral activity against Influenza B virus; assay type: functional, organism-based; method in brief: as §4
Human respirovirus 3 = assay: Antiviral activity against Parainfluenza 3 virus; assay type: functional, organism-based
[8] = system: Mammalian orthoreovirus 1; assay: Antiviral activity against Reovirus 1; assay type: functional
Sindbis virus = assay: Antiviral activity against Sindbis virus; assay type: functional, organism-based
Punta Toro virus = assay: Antiviral activity against Punta Toro virus; assay type: functional, organism-based
Feline coronavirus = assay: Antiviral activity against Feline coronavirus; assay type: functional, organism-based
[9] = system: Human immunodeficiency virus 1; assay: Antiviral activity against HIV1 3B infected in human CEM cells assessed as reduction in virus- induced cytopathicity incubated for 4 to 5 days by microscopy based virus syncytium formation assay; assay type: functional, organism-based; details: CCRF-CEM
Method in brief: (§5)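 CEM cells at ~3 × 10^5 cells/mL, infected with 100 CCID50 of HIV per mL in the presence of compound dilutions. Incubated 4–5 days at 37 °C in humidified CO2. Syncytium (giant cell) formation scored by microscopy.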

[10] = system: Human immunodeficiency virus 2; assay: Antiviral activity against HIV2 ROD infected in human CEM cells assessed as reduction in virus- induced cytopathicity incubated for 4 to 5 days by microscopy based virus syncytium formation assay; assay type: functional, organism-based; details: ISOLATE ROD, CCRF-CEM; method in brief: as §5
HEL [11] = assay: Cytotoxicity against Varicella zoster virus infected HEL cells assessed as cell growth inhibition incubated for 3 days by coulter counter method; details: human, 72 h

Row | SMILES | EC50 (Human betaherpesvirus 5 [1]) | EC50 (Human betaherpesvirus 5 [2]) | MCC at 72 h [3] | MCC at 72 h [5] | inhibition (Human alphaherpesvirus 1) | inhibition (Human alphaherpesvirus 2) | inhibition [6] | inhibition (Vaccinia virus) | inhibition [7] | inhibition (Coxsackievirus B4) | inhibition (Influenza A virus H3N2) | inhibition (Influenza A virus) | inhibition (Influenza B virus) | inhibition (Human respirovirus 3) | inhibition [8] | inhibition (Sindbis virus) | inhibition (Punta Toro virus) | inhibition (Feline coronavirus) | inhibition [9] | inhibition [10] | other results
1 | O=C(Cn1c(=O)ccn(CCCCCOc2ccc(-c3ccccc3)cc2)c1=O)Nc1ccc(Oc2ccccc2)cc1 | 510 nM | 1040 nM | 20 µM | 100 µM | inactive | inactive | inactive | inactive | inactive | inactive | inactive | inactive | inactive | inactive | inactive | inactive | inactive | inactive | inactive | inactive | CC50 (HEL [4]): 2.8 µM
2 | O=C(Cn1c(=O)ccn(CCCOc2ccc(Br)cc2)c1=O)Nc1ccc(Oc2ccccc2)cc1 | – | 3900 nM | ≥ 100 µM | ≥ 100 µM | inactive | inactive | inactive | inactive | inactive | inactive | inactive | inactive | inactive | inactive | inactive | inactive | inactive | inactive | inactive | inactive | CC50 (HEL [4]): 15.2 µM; CC50 (HEL [11]): 15.2 µM
3 | O=c1[nH]c(=O)n([C@H]2C[C@H](O)[C@@H](CO)O2)cc1/C=C/Br [BRIVUDINE] | – | – | – | > 300 µM | – | – | – | – | – | – | – | – | – | – | – | – | – | – | – | – | CC50 (HEL [11]): ≥ 79.3 µM
4 | O=C(Cn1c(=O)ccn(CCCCOCc2ccc(Br)cc2)c1=O)Nc1ccc(Oc2ccccc2)cc1 | 1800 nM | ≥ 1200 nM | ≥ 4 µM | > 100 µM | inactive | inactive | inactive | inactive | inactive | inactive | inactive | inactive | inactive | inactive | inactive | inactive | inactive | inactive | inactive | inactive | CC50 (HEL [4]): 4.8 µM
5 | O=C(Cn1c(=O)ccn(CCCCCCCCOc2ccc(Br)cc2)c1=O)Nc1ccc(Oc2ccccc2)cc1 | < 32 nM | < 32 nM | ≥ 0.16 µM | 0.8 µM | inactive | inactive | inactive | inactive | inactive | inactive | inactive | inactive | inactive | inactive | inactive | inactive | inactive | inactive | inactive | inactive | CC50 (HEL [11]): 11.7 µM
6 | O=C(Cn1c(=O)ccn(CCCCCOc2ccccc2)c1=O)Nc1ccc(Oc2ccccc2)cc1 | 3600 nM | 4000 nM | ≥ 20 µM | > 100 µM | inactive | inactive | inactive | inactive | inactive | inactive | inactive | inactive | inactive | inactive | inactive | inactive | inactive | inactive | inactive | inactive | CC50 (HEL [4]): 5.4 µM
